From PubChem
Vif inh: blocks HIV Vif function | 340,000 compounds, 0.35% hits | HEK293T cells, Vif self-association by quenched fluorescence, imaging, 24 h | inhibition, % at 7.49 µM; in the data active = inhibition above about 50%, passing the limit was not always enough
H9c2 TAG inh: triacylglycerol accumulation inhibition | H9c2 cells, Nile Red lipid (TAG) fluorescence; cells loaded with 200 µM oleic acid | 230,000 compounds, 0.66% hits | inhibition, % at 12.5 µM;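 active = pattern-corrected inhibition of lipid staining of at least 50% with the nuclear-stain viability signal not falling by more than 50%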;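 also: 0% = DMSO wells and 100% = triacsin C control wells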
SR-BI HDL uptake: mouse SR-BI HDL lipid transfer inhibition; Q61009; ldlA[mSR-BI] CHO cells, DiI-HDL uptake fluorescence, 3 h; inhibition, % at 12.5 µM; 320,000 compounds, 0.96% hits;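 active = mean replicate inhibition of at least 70% and a set share of replicates each scoring 70 or more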;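 also: 0% = median of neutral control wells and 100% = median of positive control wells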
Target sequence (Q61009 whole entry, looked up): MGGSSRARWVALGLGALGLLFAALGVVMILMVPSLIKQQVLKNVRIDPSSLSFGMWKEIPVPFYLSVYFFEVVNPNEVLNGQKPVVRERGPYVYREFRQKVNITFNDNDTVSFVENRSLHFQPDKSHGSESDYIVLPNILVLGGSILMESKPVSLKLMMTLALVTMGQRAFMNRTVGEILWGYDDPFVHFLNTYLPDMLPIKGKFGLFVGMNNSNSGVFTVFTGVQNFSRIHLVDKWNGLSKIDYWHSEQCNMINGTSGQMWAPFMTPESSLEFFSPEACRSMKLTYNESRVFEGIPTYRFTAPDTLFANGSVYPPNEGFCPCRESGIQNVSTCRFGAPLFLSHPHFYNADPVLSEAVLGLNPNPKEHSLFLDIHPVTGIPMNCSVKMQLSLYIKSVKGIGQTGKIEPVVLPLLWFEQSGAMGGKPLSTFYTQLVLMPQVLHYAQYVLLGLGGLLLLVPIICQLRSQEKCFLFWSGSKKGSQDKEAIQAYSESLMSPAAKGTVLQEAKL
SR-BI uptake up: SR-BI HDL lipid transfer activation | CHO ldlA[mSR-BI] cells, DiI-HDL uptake fluorescence, 3 h; 100 = double the neutral-control signal | activation, % at 12.5 µM | 320,000 compounds, 0.096% hits | AID 504775;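 active = mean replicate activation of at least 60% and every replicate at or above 60%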;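 also: 0% = median plate neutral-control signal and 100% = twice that signal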
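Material: SR-BI-overexpressing, LDLR-lacking CHO cells | Dosing: Single compound concentration, delivered by pin transfer | Probe or stimulus: Labelled HDL, 10 µg/mL | Signal: Bottom-read cell fluorescence after medium removal, ex 550/em 595 nm | Schedule: 3 h, 37 °C | Evaluation: HDL uptake via cellular fluorescence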
A1 inh: inhibitors of the anti-apoptotic protein A1, read as caspase activation; caspase activation, % (no concentration beside the values); AID 2462; MEF A1-2A-BIM cells, Caspase-Glo 3/7 luminescence, 3 h; percent of clofoctol response, vehicle zero; 330,000 compounds, 0.066% hits;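 active = over half of replicate activation scores above 10%, or exactly half above 10 with the replicate mean above 10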
* hit, by the source's call; ? = inconclusive; . = no result shown. Hits are enriched below; roughly 1.6% of the tested compounds scored in any of these assays.

SMILES | Vif inh | H9c2 TAG inh | SR-BI HDL uptake | SR-BI uptake up | A1 inh
CC(=O)c1c(C)[nH]c(C(=O)Nc2cc(C)cc(C)c2)c1C | 0.2 | . | 82.6* | -82.6 | 0.0
C[C@@H]1CN([C@H](C)CO)C(=O)c2cc(NC(=O)Nc3ccc(C(F)(F)F)cc3)ccc2O[C@H]1CN(C)S(=O)(=O)c1ccc(Cl)cc1 | . | 41.4 | -73.5 | 73.5* | -0.1
O=C(NC1CCCCC1)c1cccc2c1C(=O)c1ccc(N3CCCC3)cc1S2(=O)=O | -0.9 | -48.1 | -10.5 | 10.5 | 0.6
COc1ccc(S(=O)(=O)NCC(=O)N(CC(=O)NCC2CCCO2)Cc2ccccc2)cc1 (configuration not stated) | 70.8* | . | -1.1 | 1.1 | -0.1
Cc1ccc(OCC(=O)OCC(=O)c2cccc([N+](=O)[O-])c2)cc1C | -11.7 | 3.9 | -10.7 | 10.7 | 0.3
Cc1cc(C(=O)N/N=C/c2cc(N=Nc3ccccc3)ccc2O)n[nH]1 | 0.1 | . | 115.0* | -115.1 | -1.4
N#Cc1ccc(C(=O)CSc2n[nH]c(=O)n2Cc2ccco2)cc1 | -4.4 | 10.1 | -5.6 | 5.6 | -0.1
Cc1cc2c(c(C#N)c1C)NC=NC2C (configuration not stated) | -0.3 | -21.0 | . | . | .
Cc1cc(NC(=O)Nc2cc(C)nn2-c2ccccc2)n(-c2ccccc2)n1 | 1.4 | -13.8 | 83.9* | -83.9 | 0.2
COc1cccc(Nc2nc(-c3sc(NC(=O)CC(C)C)nc3C)cs2)c1 | -5.1 | 3.8 | 85.6* | -85.6 | -0.1
COc1cccc(N2CCN(c3ncnc4c3[nH]c3ccccc34)CC2C)c1 (configuration not stated) | . | . | . | . | 0.2
COc1cc(/C=N/NC(=O)c2ccncc2)ccc1OC(=O)c1cc(OC)c(OC)c(OC)c1 | 4.9 | . | 77.0* | -77.0 | 0.6
Cc1cc(-c2n[nH]c(=S)n2Cc2ccco2)n(C)n1 | 2.6 | . | -61.0 | 61.0* | 0.2
COc1ccc(NS(=O)(=O)c2ccc(C)c(C(=O)O)c2)cc1 | 11.0 | . | -17.0 | 17.0 | ?
COc1ccc(NC(=O)c2cccn(CC=C(C)C)c2=O)cc1 | -3.2 | -2.8 | 10.6 | -10.6 | -0.3
COc1ccc(N/C=C(\C=C\C#N)S(=O)(=O)c2ccccc2)cc1 | 86.7* | . | 22.7 | -22.7 | -0.2
CCC(CO)Oc1cc(NCc2ccc(Cl)cc2)c2ncn(C(C)C)c2c1 (configuration not stated) | 106.4* | 6.5 | 27.1 | -27.1 | -0.2
CCN1CCN(Cc2ccc(NC(=O)c3cc(NC(=O)c4cc(C)on4)cc(OC)c3)cc2C(F)(F)F)CC1 | -3.3 | 10.7 | -1.2 | 1.2 | 0.6
COc1cccc(CN2CCN(C(=O)c3ccc(-c4ccccc4)cc3)CC2)c1OC | 0.3 | 4.6 | 9.1 | -9.1 | 0.1
COc1cc(OC)cc(C(=O)N2CCN(C(=O)c3ccc(-c4ccccc4)cc3)CC2)c1 | -0.2 | 17.9 | 79.4* | -79.4 | -0.7
CCOc1cccc(C(=O)Nc2ccc(N(CC)CC)cc2)c1 | . | 6.6 | 55.5 | -55.5 | -1.3
COc1ccc(Cc2nnc(NC(=O)c3cccc(C)c3)s2)cc1 | -1.4 | . | 8.3 | -8.3 | 0.5
CCOc1ccc(NC(=S)NC(=O)/C=C/c2ccc(C)cc2)c([N+](=O)[O-])c1 | 5.0 | . | 28.3 | -28.3 | 17.4*
NS(=O)(=O)c1ccc(CCNc2ccnc3cc(Cl)ccc23)cc1 | 32.6 | . | . | . | 1.4
COc1cc2c(cc1OC)/C(=C/C(=O)c1ccc(OC)c([N+](=O)[O-])c1)NCC2 | 53.0* | . | 85.4* | -85.4 | 0.2
SMILES | Vif inh | H9c2 TAG inh | SR-BI HDL uptake | SR-BI uptake up | A1 inh
NC(=O)NC(CCC(=O)O)C(=O)O (configuration not stated) | 65.1* | . | -12.6 | 12.6 | 0.0
O=C(Nc1ccc(S(=O)(=O)Nc2nccs2)cc1)c1cccc(N2C(=O)c3ccccc3C2=O)c1 | 3.0 | 7.5 | 5.1 | -5.1 | 1.2
Nc1ccc(C(=O)N2CCN(S(=O)(=O)c3ccc4c(c3)OCCCO4)CC2)cc1[N+](=O)[O-] | -6.0 | 2.2 | -39.5 | 39.5 | 1.2
O=C(Nc1ccc(F)cc1)c1ccc2c(=O)n(CC3CCCO3)c(=S)[nH]c2c1 (configuration not stated) | -11.7 | . | 66.1 | -66.1 | -1.3
CCC(=NCCc1c(C)[nH]c2ccccc12)C1=C(O)CC(c2ccccc2)CC1=O (configuration not stated) | -10.1 | . | 39.3 | -39.3 | 0.1
C=CCNC(=S)N/N=C/c1ccc(-c2ccc(Br)cc2)o1 | -8.2 | . | 81.7* | -81.7 | 0.0
Cc1cccc2nc(C(=O)Nc3cc(Cl)ccc3-n3cncn3)cn12 | 75.2* | 25.0 | 2.8 | -2.8 | -0.7
Cc1cc(C)c(C(=O)COC(=O)c2ccc(NC(=O)CC#N)cc2)cc1C | 2.0 | 4.8 | 75.2* | -75.2 | -1.1
Cn1c(C(=O)N2CCN(c3ccccc3)CC2)cc2cc(Cl)ccc21 | -3.4 | -8.5 | -6.1 | 6.1 | -0.1
CC(C)c1cc(C(=O)N/N=C/c2c[nH]c3ccccc23)n[nH]1 | -1.6 | 4.3 | 27.7 | -27.7 | -0.4
CN1CCc2c(n(CC(O)CN3CCN(CCO)CC3)c3ccccc23)C1=O (configuration not stated) | 23.9 | 9.8 | -16.7 | 16.7 | 0.5
O=C(NN=Cc1cc([N+](=O)[O-])ccc1O)c1cccc2ccccc12 | 10.8 | -4.4 | 134.0* | -134.0 | .
COC(=O)C1SCC2C(=O)N(Cc3cccc(C)c3)CC(=O)N21 (configuration not stated) | 128.0* | -5.6 | -12.7 | 12.7 | 0.4
CCOc1ccc(OCC(=O)N(CCC2=CCCCC2)c2c(N)n(Cc3ccccc3)c(=O)[nH]c2=O)cc1 | -8.6 | -7.9 | -8.0 | 8.0 | 60.3*
O=C(c1cc([N+](=O)[O-])ccc1N1CCCCC1)N1CCc2ccccc21 | -26.4 | 19.1 | 75.6* | -75.6 | 1.0
Cc1cnc(NC(=O)CN2CCN(c3ccccn3)CC2)s1 | 114.1* | 27.9 | -9.2 | 9.2 | 0.0
O=C(Cn1c(NCCO)nc2ccccc21)NCCc1ccccc1 | . | 17.0 | -11.8 | 11.8 | -0.1
CCOC(=O)c1cc(-c2ccccc2)sc1NC(=O)C(C)(C)C | -9.2 | -4.7 | 41.0 | -41.0 | ?
O=C(c1cc([N+](=O)[O-])ccc1Cl)N1CCc2ccccc21 | -3.4 | . | 15.2 | -15.2 | 0.1
Cc1cccc(C(=O)NCC(=O)OC(C)C(=O)Nc2ccc(Cl)cn2)c1 (configuration not stated) | -0.2 | -1.0 | -30.2 | 30.2 | 1.0
C=CCNC(=O)Cn1nnc(-c2ccc(-c3ccc(OC)cc3)cc2)n1 | 15.1 | . | 3.3 | -3.3 | -2.1
COc1cccc(-c2csc(N3CCN(C(=O)Nc4ccc(Cl)cc4)CC3)n2)c1 | -12.0 | -4.6 | 56.2 | -56.2 | 0.0
Cc1cccc(CN2CCC(Oc3ccc(C(=O)N4CCCC4)cc3)CC2)n1 | 14.7 | 9.3 | -20.5 | 20.5 | 0.5
CSc1sc(C(=O)NN)c2c1C1(CCC2)SCCS1 | 9.0 | -7.4 | 107.3* | -107.3 | -0.4
COC(=O)CCCC(=O)N1CCC(CCC(=O)NCc2ccc(F)cc2)CC1 | 12.7 | 2.5 | 1.8 | -1.8 | -1.0
Oc1c(C(Nc2nccs2)c2ccc(C(F)(F)F)cc2)ccc2cccnc12 (configuration not stated) | ? | 59.6* | . | . | .
COc1ccccc1Nc1nc(-c2sc(NC(=O)CC(C)C)nc2C)cs1 | 6.0 | 26.3 | 38.3 | -38.3 | -0.9
CCOC(=O)Cc1csc(N/N=C/c2cccc([N+](=O)[O-])c2)n1 | 2.8 | . | 23.3 | -23.3 | -0.4
